Measurements pooled from the literature.
Protocols differ between the studies behind these lines.
Target: Microtubule-associated serine/threonine-protein kinase 1 (MAST1, Homo sapiens, UniProt Q9Y2H9)

`O=C(c1ccc(Nc2nccc(-c3cc4ccccc4s3)n2)cc1)N1CCC(N2CCCC2)CC1` gave a remaining binding of 53% (binding; competition with immobilised ligand; 1 µM).
The remaining binding of `CN(C)c1ncc(F)c(-c2cnn3ncccc23)n1` is reported as 96% (binding; 1 µM).
For `CC(=O)N1CCC(c2ccc(C(=O)NC3=NCCN3)cc2C(F)(F)F)CC1`, the remaining binding was 87% (cell-free assay; competition with immobilised ligand; 1 µM).
`c1cncc(-c2cccc(Nc3nccc(NC4CCCCC4)n3)c2)c1` gave a remaining binding of 95% (binding; competition with immobilised ligand; 10 µM).
`C[C@H]1CCN(c2nccc(-c3cnn4ncccc34)n2)C1` gave a remaining binding of 82% (binding; 1 µM).
The remaining binding of `COc1ncc2cc3ccccc3nc2c1C#N` is reported as 98% (cell-free assay; competition with immobilised ligand; 5 µM).
`C[C@@H](c1ccc(-n2cnc3c(N)ncnc32)cc1)N1CCc2nn(C)c(Cc3ccccc3)c2C1=O` has a remaining binding of 40% (binding; competition with immobilised ligand; 0.1 µM).
`O=C(c1ccc(Nc2ncc(Cl)c(-c3ccc(Cl)s3)n2)cc1)N1CCC(N2CCCC2)CC1` gave a remaining binding of 16% (binding; competition with immobilised ligand; 1 µM).
`CC1CCCN1c1nccc(-c2cnn3ncccc23)n1` (stereo not drawn) gave a remaining binding of 100% (binding; 1 µM).
For `O=C(Nc1c[nH]nc1C(=O)NC1CCNCC1)c1cc(F)cc(F)c1`, the remaining binding was 100% (binding; competition with immobilised ligand; 1 µM).
For `N[C@H]1CCN(c2nccc(-c3cnn4ncccc34)n2)C1`, the remaining binding was 100% (binding; 1 µM).
`O=c1nc(-c2ccccn2)sc2ccccc12` gave a remaining binding of 73% (binding; competition with immobilised ligand; 1 µM).
`F[C@@H]1CCN(c2nccc(-c3cnn4ncccc34)n2)C1` gave a remaining binding of 100% (binding; 1 µM).
`CN([C@@H]1CCc2c(CC(=O)O)c3ccccc3n2C1)S(=O)(=O)c1ccc(F)cc1` gave a remaining binding of 100% (cell-free assay; competition with immobilised ligand; 1 µM).
The remaining binding of `C=CC(=O)N1CCC(C(=O)NCC(=O)N2CCN(c3nc(-c4cnc(N)nc4C(F)F)nc(N4CCOCC4)n3)CC2)CC1` is reported as 100% (binding; competition with immobilised ligand; 1 µM).
`COc1ccc2c(c1)O[C@H](c1ccc(OC)c(OC)c1)C[C@@H]2NC(=O)C1(c2ccc3c(c2)OC(F)(F)O3)CC1` gave a remaining binding of 100% (cell-free assay; competition with immobilised ligand; 1 µM).
The remaining binding of `COc1ccnn2ncc(-c3ccnc(N(C)C)n3)c12` is reported as 99% (binding; 1 µM).
With `CC(=O)C1=C(C)N(c2cccc(C(F)(F)F)c2)C(=O)N[C@@H]1c1ccc(C#N)nc1` the remaining binding was 96.9% (cell-free assay; competition with immobilised ligand; 1 µM).
`COc1cnc(Nc2cccc(S(N)(=O)=O)c2)nc1N1CCN(c2ccccc2)C(=O)C1` has a remaining binding of 100% (binding; competition with immobilised ligand; 1 µM).
`CCC(=O)N[C@@H]1CC[C@H](C(=O)N(C)c2ccc(-c3nc4ccccc4o3)cc2)C1` has a remaining binding of 94% (cell-free assay; competition with immobilised ligand; 1 µM).
`O=C(NCCCN1CCOCC1)c1ccc(Nc2nccc(-c3cc4ccccc4s3)n2)cc1` gave a remaining binding of 78% (binding; competition with immobilised ligand; 1 µM).
